Laboratory results from ChEMBL document CHEMBL4765230, “Discovery of Orally Efficacious Phosphoinositide 3-Kinase δ Inhibitors with Improved Metabolic Stability” (J Med Chem, 2016).

Assays:
Rattus norvegicus [1] = assay: Antiarthritic activity in Lewis rat model of Freund's incomplete adjuvant-induced arthritis assessed as inhibition of […] bone formation at 0.3 to 3 mg/kg, po bid administered for 7 days at 12 hrs interval starting from day 10 to day 16 post-immunization by microscopic analysis relative to control; format: functional; set-up: scale not given: the % may be the effect or the level left; details: dose 0.3-3 mg/kg, time 7 day
Summary of the method: (§1)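 Female Lewis rats with established collagen-induced arthritis dosed orally twice daily for 7 days at 0.3, 1 and 3 mg/kg, starting day 10 after second collagen immunization. Joint histopathology scored for pannus formation, cartilage damage, bone resorption and periosteal bone formation; ED50 derived. n = 8/treatment group, n = 4 normal controls.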

[2] = Clearance in Beagle dog at 1 mg/kg, iv measured over 24 hrs by LC/MS/MS analysis; format: ADME, organism-based, Canis lupus familiaris; details: in vivo
Summary of the method: (§2)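 Intravenous 1 mg/kg and oral 5 mg/kg doses. Vehicle: 5% ethanol/55% PEG 400/40% water for rats and dogs; 5% ethanol/22% PEG 400/73% water for cynomolgus; 5% ethanol/25% PEG 400/70% water for rhesus. Half-life and MRT from iv; mean ± SD, n = 3 per route.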

Rattus norvegicus [3] = assay: Antiarthritic activity in po dosed Lewis rat model of Freund's incomplete adjuvant-induced arthritis administered for 7 days at 12 hrs interval starting from day 10 to day 16 post-immunization by microscopic analysis; format: functional; details: 168 h, time 7 day; summary of the method: as §1
[4] = Terminal half life in Sprague-Dawley rat at 1 mg/kg, iv measured over 24 hrs by LC/MS/MS analysis; format: ADME, organism-based; details: in vivo, read-out: beta t1/2 (converted)
Summary of the method: (§3)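 Single intravenous dose of 1 mg/kg. Vehicles: rats and dogs 5% ethanol/55% PEG 400/40% water; cynomolgus monkeys 5% ethanol/22% PEG 400/73% water; rhesus monkeys 5% ethanol/25% PEG 400/70% water. Plasma concentration–time data gave Vss and iv half-life. Reported as mean ± SD, n = 3.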

[5] = Oral bioavailability in Sprague-Dawley rat at 5 mg/kg measured over 24 hrs by LC/MS/MS analysis; format: ADME, organism-based; details: in vivo; summary of the method: as §2
[6] = Volume of distribution at steady state in Sprague-Dawley rat at 1 mg/kg, iv measured over 24 hrs by LC/MS/MS analysis; format: ADME, organism-based; details: in vivo, read-out: Vdss; summary of the method: as §3
[7] = target: Phosphatidylinositol 4,5-bisphosphate 3-kinase catalytic subunit beta isoform (Homo sapiens, UniProt P42338); assay: Inhibition of PI3K p110beta in human PC-3 cells assessed as reduction in AKT phosphorylation at S473 residue measured after 2 hrs by TR-FRET analysis; format: cell-based
Sequence of Phosphatidylinositol 4,5-bisphosphate 3-kinase catalytic subunit beta isoform (P42338 whole entry, canonical isoform): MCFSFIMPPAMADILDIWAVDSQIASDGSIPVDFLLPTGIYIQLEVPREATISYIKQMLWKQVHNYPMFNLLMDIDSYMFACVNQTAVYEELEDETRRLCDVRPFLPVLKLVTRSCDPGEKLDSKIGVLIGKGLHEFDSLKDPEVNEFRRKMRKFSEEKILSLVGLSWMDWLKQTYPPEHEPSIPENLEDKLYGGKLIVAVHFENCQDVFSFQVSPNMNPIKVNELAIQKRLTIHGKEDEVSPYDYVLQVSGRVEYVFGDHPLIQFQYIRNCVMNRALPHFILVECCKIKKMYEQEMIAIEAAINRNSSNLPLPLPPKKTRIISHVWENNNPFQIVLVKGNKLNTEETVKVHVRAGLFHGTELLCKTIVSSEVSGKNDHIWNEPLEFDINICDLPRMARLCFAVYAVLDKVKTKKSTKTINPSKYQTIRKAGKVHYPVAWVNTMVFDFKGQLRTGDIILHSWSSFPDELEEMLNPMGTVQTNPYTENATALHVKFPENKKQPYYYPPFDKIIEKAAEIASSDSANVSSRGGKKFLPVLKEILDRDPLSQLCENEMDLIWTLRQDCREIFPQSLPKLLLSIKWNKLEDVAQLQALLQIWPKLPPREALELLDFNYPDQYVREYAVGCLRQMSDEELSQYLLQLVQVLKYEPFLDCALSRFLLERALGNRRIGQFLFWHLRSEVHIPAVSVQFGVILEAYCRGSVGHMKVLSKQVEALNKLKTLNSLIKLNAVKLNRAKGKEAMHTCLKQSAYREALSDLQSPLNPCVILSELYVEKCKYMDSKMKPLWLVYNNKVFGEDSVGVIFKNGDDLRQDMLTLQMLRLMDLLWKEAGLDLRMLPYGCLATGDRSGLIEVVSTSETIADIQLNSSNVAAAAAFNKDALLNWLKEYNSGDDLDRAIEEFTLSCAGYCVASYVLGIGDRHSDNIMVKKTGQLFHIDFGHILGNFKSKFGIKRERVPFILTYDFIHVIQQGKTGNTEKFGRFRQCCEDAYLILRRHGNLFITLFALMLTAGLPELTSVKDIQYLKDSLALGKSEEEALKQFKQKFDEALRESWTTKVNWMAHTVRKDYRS
Summary of the method: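 PC3 cells quiesced 2 h at 37 °C/5% CO2 in DMEM with 0.1% FBS/1% PSG, then plated at 25 000 cells/well onto prespotted compound dilutions and incubated 2 h. Lysates were read for Akt and phospho-Akt S473 by TR-FRET (Eu-cryptate Akt donor, d2 phospho-Akt acceptor). Data normalized to 1 μM wortmannin and DMSO controls; four-parameter fit; triplicate; geometric mean.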

PI3K p110 beta/p85 alpha = PI3K p110 beta/p85 alpha (Homo sapiens, UniProt P42338); assay: Inhibition of recombinant human full-length N-terminal His-tagged PI3K p110beta/p85alpha using […] as substrate measured after 30 mins by TR-FRET assay; format: protein-complex assay
Sequence of PI3K p110 beta/p85 alpha (P27986 whole entry): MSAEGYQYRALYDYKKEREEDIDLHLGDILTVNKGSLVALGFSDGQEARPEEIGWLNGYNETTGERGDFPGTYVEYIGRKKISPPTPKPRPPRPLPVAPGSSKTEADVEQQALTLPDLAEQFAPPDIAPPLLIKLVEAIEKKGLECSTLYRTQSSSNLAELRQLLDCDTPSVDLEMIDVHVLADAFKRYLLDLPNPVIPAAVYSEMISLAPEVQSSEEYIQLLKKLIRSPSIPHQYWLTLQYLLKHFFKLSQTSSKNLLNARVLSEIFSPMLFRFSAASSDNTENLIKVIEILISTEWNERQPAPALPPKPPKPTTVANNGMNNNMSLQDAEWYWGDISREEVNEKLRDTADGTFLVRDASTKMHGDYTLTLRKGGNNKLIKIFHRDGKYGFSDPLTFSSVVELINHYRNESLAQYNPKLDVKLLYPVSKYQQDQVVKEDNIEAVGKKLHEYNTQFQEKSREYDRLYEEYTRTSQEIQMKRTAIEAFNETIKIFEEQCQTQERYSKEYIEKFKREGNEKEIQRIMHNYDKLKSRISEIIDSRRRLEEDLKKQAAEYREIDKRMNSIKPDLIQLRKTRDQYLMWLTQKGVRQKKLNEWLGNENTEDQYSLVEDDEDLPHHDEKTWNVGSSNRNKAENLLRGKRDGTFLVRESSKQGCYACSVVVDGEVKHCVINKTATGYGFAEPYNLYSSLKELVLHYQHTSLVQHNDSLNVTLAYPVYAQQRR
Sequence of PI3K p110 beta/p85 alpha (P42338 whole entry): as the sequence (P42338 whole entry, canonical isoform) above

[8] = Terminal half life in cynomolgus monkey at 1 mg/kg, iv measured over 24 hrs by LC/MS/MS analysis; format: ADME, organism-based, Macaca fascicularis; details: in vivo, read-out: beta t1/2 (converted); summary of the method: as §3
[9] = MRT in Sprague-Dawley rat at 1 mg/kg, iv measured over 24 hrs by LC/MS/MS analysis; format: ADME, organism-based; details: in vivo; summary of the method: as §2
[10] = Volume of distribution at steady state in dog at 1 mg/kg, iv; format: ADME, organism-based, Canis lupus familiaris; details: in vivo, read-out: Vdss
Summary of the method: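 Rats and dog received 1 mg/kg intravenously, formulated in 12% w/v Captisol in water. Volume of distribution was taken at steady state from the iv plasma profile. Three animals per dosing route.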

[11] = target: Phosphatidylinositol 4,5-bisphosphate 3-kinase catalytic subunit gamma isoform (Homo sapiens, UniProt P48736); assay: Inhibition of human full length PI3K p110gamma using […] as substrate measured after 30 mins by TR-FRET assay
Sequence of Phosphatidylinositol 4,5-bisphosphate 3-kinase catalytic subunit gamma isoform (P48736 whole entry, canonical isoform): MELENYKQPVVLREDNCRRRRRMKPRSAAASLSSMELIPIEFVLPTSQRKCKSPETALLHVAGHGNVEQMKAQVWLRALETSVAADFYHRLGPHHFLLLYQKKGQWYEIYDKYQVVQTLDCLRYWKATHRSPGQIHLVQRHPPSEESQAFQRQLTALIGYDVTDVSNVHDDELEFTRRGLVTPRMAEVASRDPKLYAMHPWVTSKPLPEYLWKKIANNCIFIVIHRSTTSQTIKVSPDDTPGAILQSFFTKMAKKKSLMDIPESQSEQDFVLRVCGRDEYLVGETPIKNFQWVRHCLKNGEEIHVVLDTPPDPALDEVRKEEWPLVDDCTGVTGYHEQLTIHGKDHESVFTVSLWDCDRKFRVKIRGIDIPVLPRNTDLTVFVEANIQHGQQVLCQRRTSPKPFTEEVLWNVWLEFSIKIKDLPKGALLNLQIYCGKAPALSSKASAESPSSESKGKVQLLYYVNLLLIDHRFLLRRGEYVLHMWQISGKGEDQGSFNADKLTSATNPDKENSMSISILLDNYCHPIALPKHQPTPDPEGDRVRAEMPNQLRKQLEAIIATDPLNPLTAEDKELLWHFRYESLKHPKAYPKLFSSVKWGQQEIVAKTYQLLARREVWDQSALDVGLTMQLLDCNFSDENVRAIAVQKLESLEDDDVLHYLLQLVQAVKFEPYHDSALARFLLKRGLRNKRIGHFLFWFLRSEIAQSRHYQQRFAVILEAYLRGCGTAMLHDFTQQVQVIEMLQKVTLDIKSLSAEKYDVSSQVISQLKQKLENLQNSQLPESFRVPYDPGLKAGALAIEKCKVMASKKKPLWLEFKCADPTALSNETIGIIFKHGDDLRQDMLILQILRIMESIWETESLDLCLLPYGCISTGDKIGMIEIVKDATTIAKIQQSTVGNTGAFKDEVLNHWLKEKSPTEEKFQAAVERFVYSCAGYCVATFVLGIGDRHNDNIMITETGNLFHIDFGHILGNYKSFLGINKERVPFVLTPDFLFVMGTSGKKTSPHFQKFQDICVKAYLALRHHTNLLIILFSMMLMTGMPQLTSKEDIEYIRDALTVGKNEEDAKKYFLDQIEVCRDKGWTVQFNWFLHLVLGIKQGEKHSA

[12] = MRT in Beagle dog at 1 mg/kg, iv measured over 24 hrs by LC/MS/MS analysis; format: ADME, organism-based, Canis lupus familiaris; details: in vivo; summary of the method: as §2
[13] = Clearance in cynomolgus monkey at 1 mg/kg, iv measured over 24 hrs by LC/MS/MS analysis; format: ADME, organism-based, Macaca fascicularis; details: in vivo; summary of the method: as §2
[14] = target: T1, Phosphatidylinositol 4,5-bisphosphate 3-kinase catalytic subunit delta isoform (Homo sapiens, UniProt O00329); assay: Inhibition of PI3K p110delta in human basophil assessed as reduction in anti-FCepsilonR1 mAb-stimulated basophil activation preincubated for 60 mins followed by anti-FCepsilonR1 mAb stimulation and measured after 25 mins by flow cytometry analysis
T1 sequence (O00329 whole entry): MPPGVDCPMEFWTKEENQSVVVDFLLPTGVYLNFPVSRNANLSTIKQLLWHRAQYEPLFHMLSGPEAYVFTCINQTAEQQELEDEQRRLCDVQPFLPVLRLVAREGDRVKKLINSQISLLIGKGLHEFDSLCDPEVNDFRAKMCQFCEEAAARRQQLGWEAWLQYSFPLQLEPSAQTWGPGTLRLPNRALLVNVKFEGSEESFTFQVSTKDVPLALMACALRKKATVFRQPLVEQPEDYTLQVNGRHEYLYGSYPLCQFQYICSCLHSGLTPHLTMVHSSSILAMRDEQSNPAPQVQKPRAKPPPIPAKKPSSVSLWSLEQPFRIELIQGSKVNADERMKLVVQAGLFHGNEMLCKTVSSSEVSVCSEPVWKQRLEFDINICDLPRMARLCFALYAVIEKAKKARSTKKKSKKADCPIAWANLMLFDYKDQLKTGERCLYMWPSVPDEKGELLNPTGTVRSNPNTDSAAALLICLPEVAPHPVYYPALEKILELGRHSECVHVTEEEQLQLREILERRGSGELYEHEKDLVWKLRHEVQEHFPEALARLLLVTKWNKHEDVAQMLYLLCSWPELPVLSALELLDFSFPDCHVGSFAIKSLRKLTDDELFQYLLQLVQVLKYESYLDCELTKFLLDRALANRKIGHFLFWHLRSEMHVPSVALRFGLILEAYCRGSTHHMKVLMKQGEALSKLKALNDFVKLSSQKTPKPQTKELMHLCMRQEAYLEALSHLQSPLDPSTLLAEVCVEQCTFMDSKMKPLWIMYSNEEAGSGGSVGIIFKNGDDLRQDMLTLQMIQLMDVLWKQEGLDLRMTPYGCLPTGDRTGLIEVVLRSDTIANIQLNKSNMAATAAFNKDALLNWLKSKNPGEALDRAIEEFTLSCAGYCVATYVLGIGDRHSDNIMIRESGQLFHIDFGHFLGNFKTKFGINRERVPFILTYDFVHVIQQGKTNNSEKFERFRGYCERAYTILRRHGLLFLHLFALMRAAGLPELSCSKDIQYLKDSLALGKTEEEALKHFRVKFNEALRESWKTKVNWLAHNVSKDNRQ

[15] = Volume of distribution at steady state in rhesus monkey at 1 mg/kg, iv measured over 24 hrs by LC/MS/MS analysis; format: ADME, organism-based, Macaca mulatta; details: in vivo, read-out: Vdss; summary of the method: as §3

clearance [2]: 9 mL/min/kg | half-life [4]: 2.04 h | bioavailability [5]: 57% | Vd [6]: 0.83 L/kg | EC50 [7]: 42 nM | IC50 (PI3K p110 beta/p85 alpha): 100 nM | half-life [8]: 2.89 h | MRT [9]: 1.95 h | Vd [10]: 1.03 L/kg | IC50 [11]: 190 nM | MRT [12]: 2.01 h | clearance [13]: 6.83 mL/min/kg | EC50 [14]: 0.31 nM | Vd [15]: 1.34 L/kg
SMILES: N#Cc1c(N)nc(N)nc1N[C@H](c1nc2c(F)ccc(Cl)c2c(=O)n1-c1cccnc1)C1CC1 [GS-9901]
Activity (Rattus norvegicus [1]): 48% | ED50 (Rattus norvegicus [3]): 0.6 mg/kg
